Assay outcomes deposited in PubChem BioAssay by several laboratories.
EphB4 ephrin blk: blocks human EphB4 binding to ephrin-B2; hit rate 0.15% among 97,000; inhibition, % at 7 µM; EphB4 LBD / TNYL-RAW-Alexa532 peptide, fluorescence polarization; AID 720; P54760;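 active means inhibition above the screen-wide mean inhibition plus 3 SD, cut at about 15% in these data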;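 further: 0% = DMSO wells and 100% = excess unlabeled TNYL-RAW peptide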
PTPN22 inh 2: blocks human PTPN22 phosphatase activity; Q9Y2R2; recombinant LYP catalytic domain, DiFMUP fluorescence; inhibition, % at 2 µM; hit rate 0.21% among 96,000; AID 640;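 active means inhibition at 2 µM at or above a set limit, the screen mean plus 3 SD, cut at about 24% in these data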;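 further: 0% = DMSO with enzyme and 100% = enzyme fully blocked by orthovanadate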
HIV Rev-RRE inh: disrupts HIV-1 Rev binding to RRE RNA. P05866. Rev peptide-RRE RNA binding, FRET. inhibition, % at 8 µM. hit rate 0.79% among 97,000;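 active means inhibition above the screen-wide mean plus 3 SD, cut at about 35% in these data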;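 further: 0% = median DMSO wells and 100% = median Neomycin B control wells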
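Probe or stimulus: fluorescein-Rev peptide as binding partner; assay system: Cy5-tagged RRE RNA duplex with fluorescein-tagged Rev peptide; timing: 5 min compound–RNA preincubation, then 15 min with peptide, 25 °C; medium: HEPES pH 7.5 buffer with KCl, MgCl2, NaCl and EDTA; signal: fluorescein-to-Cy5 FRET, 480 nm excitation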
LYP act: activators of human LYP (PTPN22) phosphatase | Q9Y2R2 | recombinant LYP, DiFMUP fluorescence; 0 = plate median, 100 = signal doubled | hit rate 0.11% among 96,000 | activation, % at 2 µM | AID 697;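 active means activation at 2 µM above a set limit, the mean plus 5 SD, cut at about 37% in these data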
LYP act confirm: confirmation of human LYP phosphatase activators; shares compounds with LYP act; 100 tested, under 10 active; Recombinant LYP, DIFMUP fluorescence, activation; zero set by plate's median compound well; AID 1031; activation, % at 2 µM; call rule not given here
* hit, by the source's call; . = no result shown; [ ] = another dose, or the depositor's remark. Rows were chosen to be rich in hits. Some 1.3% of all compounds tested hit in one or more screens of this group.

SMILES	EphB4 ephrin blk	PTPN22 inh 2	HIV Rev-RRE inh	LYP act	LYP act confirm
COC(=O)c1ccc(NC(=S)NC2CCCCC2)cc1	6	-33	-1	38*	-1
Cc1ccccc1OCC(=O)OC(C)CN1CCN(C)CC1 (configuration not stated)	3	-47	6	48*	4
Cc1cccc(NC(=O)CSc2nnc(Cn3cnc4ccccc43)o2)c1	-7	-38	1	38*	4
C#CCn1c(S(=O)(=O)Cc2ccc(F)cc2)nc(-c2ccccc2)c1-c1ccccc1	-1	-49	12	45*	-7
CC(Sc1ccc(Cl)cc1)C(=O)NCc1cccnc1 (configuration not stated)	14	-38	7	37*	6
CCOC(=O)c1c(Nc2nc(C)c(C(=O)NC)s2)sc(C)c1C	1	5	2	-4	.
Cc1cc(N2CCN(C)CC2)n2cc(-c3ccc(F)cc3)nc2n1	-8	-5	-5	8	.
COc1ccc(Nc2c(C)cccc2C)cc1	1	-40	-3	39*	-1
COCCn1nnnc1CN(Cc1cc2cc(OC)c(OC)cc2[nH]c1=O)C1CCCC1	-11	-21	29	20	.
CCC(=O)N1CCc2cc(Br)cc(S(=O)(=O)CCC(=O)NCC3CCCO3)c21 (configuration not stated)	1	-44	3	49*	-3
COc1ccc(/C=c2/sc3n(c2=O)NC2(c4ccccc4)N(C)C(=O)N(C)C2(c2ccccc2)N=3)cc1 (configuration not stated)	5	4	7	-2	.
Cc1ccc(NC(=O)C2CCCN2C(=O)Oc2ccccc2)cc1 (configuration not stated)	-9	-44	1	39*	1
O=C(NCc1ccc2[nH]c3c(c2c1)CCCC3)N1CCOCC1	1	8	39*	-10	.
Cc1cc(S(=O)(=O)N2CCCCCC2)c(Cl)cc1Cl	1	6	16	-4	.
O=C1c2ccccc2S(=O)(=O)N1Cc1nnc(-c2ccccc2Br)o1	7	8	0	-4	.
CCC(CC)C(=O)Nc1cccc(C(=O)c2ccccc2)c1	-3	-9	7	12	.
O=C(c1cc(-c2ccccn2)nc2c(Cl)cccc12)N1CCN(C(=O)C2CCCO2)CC1 (configuration not stated)	-8	-46	4	45*	-3
O=C(Nc1cccnc1)c1cccnc1Cl	-3	-42	7	38*	-4
Clc1cccc(/C=N/Nc2ncnc3ccccc23)c1	85*[fluorescence artefact?]	-12	8	11	.
NC(=O)c1nc(N2CCOCC2)nc(N2CCOCC2)n1	-4	-42	-1	41*	6
CCCc1nn(C)c2c1C(c1ccncc1)C(C#N)=C(N)O2 (configuration not stated)	-7	-57	3	57*	-2
CCOC(=O)CSCc1c(C#N)c2ccccc2n1C	1	-42	2	40*	4
OCCOc1ccc(C2=NCCO2)cc1	1	-39	5	38*	-1
CCN1C(=O)C2C(c3cccc(F)c3)NC(C)(C(=O)OC)C2C1=O (configuration not stated)	6	9	3	-8	.
CC(C)c1ccc(Nc2cnn(C34CC5CC(CC(CC(=O)O)(C5)C3)C4)c(=O)c2Cl)cc1	6	-3	2	-1	.
SMILES	EphB4 ephrin blk	PTPN22 inh 2	HIV Rev-RRE inh	LYP act	LYP act confirm
COc1ccc(-c2nc(CS(=O)CC(=O)NCc3ccc(Cl)cc3)c(C)o2)cc1 (configuration not stated)	-4	.	9	.	.
CC(C)(C)NC(=O)Cn1ccc(=N)c2ccccc21	4	-46	13	45*	3
COC(=O)c1cc[n+](CC(=O)c2ccccc2)cc1	1	2	2	1	.
Cc1cccc(N2CCN(C(=O)n3ccnc3)CC2)c1C	-9	-2	1	1	.
Cn1nc(-c2ccccc2)c(C(=O)Nc2ccc(Cl)cc2)c1Cl	-2	-6	2	10	.
CCOC(=O)c1c(C)oc2ccc(O)c(CN(C)C)c12	-2	4	-4	-4	.
CCOC(=O)C(Oc1ccc2c(-c3ccc(OC)cc3)cc(=O)oc2c1C)c1ccccc1 (configuration not stated)	-1	-38	-2	44*	-10
